Data published in publication PMC10447992 (Heliyon, 2023).

What was measured:
[1] = MTT cytotoxicity assay, WISH cell line; format: cell-based; conditions: human, WISH cells (human amnion)
In short: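 WISH cells (ATCC via VACSERA) grown in RPMI-1640 with 10% fetal bovine serum at 37 °C, 5% CO2. Seeded at 1.0 × 10^4 cells/well for 48 h, then treated 24 h with a range of concentrations. MTT (5 mg/mL stock) added for 4 h, formazan dissolved in DMSO, A570 read. Viability given as % of untreated cells. IC50 in μg/mL is the concentration giving 50% inhibition versus untreated cells. Doxorubicin reference.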

[2] = Antioxidant activity screening by ABTS method; conditions: ABTS radical scavenging, 6 min incubation, absorbance at 734 nm
In short: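 ABTS radical made from 7 mM ABTS plus 140 mM […], left in the dark at room temperature for 16 h, then diluted 1:44 (v/v) in water. Equal volumes of radical solution and sample mixed in microplate and held 6 min at room temperature. Absorbance read at 734 nm against 100% methanol. Percent inhibition calculated by formula; L-ascorbic acid as reference.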

Structure (SMILES) | IC50 at 24 h [1] [µM] | ABTS Inhibition % [2] [%]
COc1cccc2c1C(=O)c1c(O)c3c(c(O)c1C2=O)C[C@@](O)(C(=O)CO)C[C@@H]3O[C@H]1C[C@H](N)[C@H](O)[C@H](C)O1 [DOX, doxorubicin] | 3.18 ± 0.2 | 
O=C1O[C@H]([C@@H](O)CO)C(O)=C1O [L-Ascorbic acid] |  | 88.8
